Experimental data reported in ChEMBL document CHEMBL4342476, “Identification of RIPK3 Type II Inhibitors Using High-Throughput Mechanistic Studies in Hit Triage” (ACS Med Chem Lett, 2020).

Legend:
Homo sapiens [1] = species: Homo sapiens; assay: (§1) Selectivity index, ratio of IC50 for displacement of fluorescein labeled ATP probe from His/GST-tagged RIPK1 (unknown origin) incubated for 60 mins by HTRF assay to IC50 for displacement of fluorescein labeled ATP probe from full length His/GST-tagged RIPK3 (unknown origin) incubated for 60 mins by HTRF assay
[2] = biological target: T1, Receptor-interacting serine/threonine-protein kinase 1 (Homo sapiens, UniProt Q13546); assay: Displacement of fluorescein labeled ATP probe from His/GST-tagged RIPK1 (unknown origin) incubated for 60 mins by HTRF assay
T1 sequence (Q13546 whole entry): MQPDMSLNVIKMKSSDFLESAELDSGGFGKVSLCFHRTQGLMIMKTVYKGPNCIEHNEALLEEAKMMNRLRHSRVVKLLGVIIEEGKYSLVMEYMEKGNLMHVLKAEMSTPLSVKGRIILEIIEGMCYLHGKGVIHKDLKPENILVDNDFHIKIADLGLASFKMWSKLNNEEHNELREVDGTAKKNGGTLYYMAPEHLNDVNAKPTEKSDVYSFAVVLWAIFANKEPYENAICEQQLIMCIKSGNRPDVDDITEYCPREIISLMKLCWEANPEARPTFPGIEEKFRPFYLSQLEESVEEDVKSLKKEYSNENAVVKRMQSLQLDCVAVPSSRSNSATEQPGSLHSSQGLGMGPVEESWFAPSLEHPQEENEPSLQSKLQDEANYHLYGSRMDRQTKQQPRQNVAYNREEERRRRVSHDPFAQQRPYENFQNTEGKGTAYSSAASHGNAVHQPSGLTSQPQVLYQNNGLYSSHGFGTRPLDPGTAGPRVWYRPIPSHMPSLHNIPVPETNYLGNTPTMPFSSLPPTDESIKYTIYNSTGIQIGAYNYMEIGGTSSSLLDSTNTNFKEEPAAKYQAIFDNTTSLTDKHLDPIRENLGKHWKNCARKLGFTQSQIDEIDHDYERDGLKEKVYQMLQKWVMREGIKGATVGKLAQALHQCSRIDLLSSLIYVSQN

[3] = biological target: T2, Receptor-interacting serine/threonine-protein kinase 2 (Homo sapiens, UniProt O43353); assay: Displacement of fluorescein labeled ATP probe from His/GST-tagged RIPK2 (unknown origin) incubated for 60 mins by HTRF assay
T2 sequence (O43353 whole entry): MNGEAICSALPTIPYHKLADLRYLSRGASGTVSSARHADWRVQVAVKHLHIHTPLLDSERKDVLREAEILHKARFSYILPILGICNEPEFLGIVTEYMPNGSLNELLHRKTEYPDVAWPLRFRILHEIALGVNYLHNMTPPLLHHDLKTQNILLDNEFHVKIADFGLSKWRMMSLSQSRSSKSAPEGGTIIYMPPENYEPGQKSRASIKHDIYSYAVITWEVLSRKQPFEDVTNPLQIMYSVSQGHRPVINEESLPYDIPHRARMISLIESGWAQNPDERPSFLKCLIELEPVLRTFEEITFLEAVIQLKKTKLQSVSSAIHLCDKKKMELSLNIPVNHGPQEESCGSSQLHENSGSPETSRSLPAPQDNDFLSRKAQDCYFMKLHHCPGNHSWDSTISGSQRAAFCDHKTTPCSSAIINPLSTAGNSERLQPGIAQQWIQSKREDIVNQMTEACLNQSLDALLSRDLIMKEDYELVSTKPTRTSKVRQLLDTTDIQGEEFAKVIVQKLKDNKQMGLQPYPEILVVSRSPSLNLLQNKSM

[4] = biological target: Hepatocyte growth factor receptor (Homo sapiens, UniProt P08581); assay: Displacement of fluorescein labeled ATP probe from His/GST-tagged c-Met (unknown origin) incubated for 60 mins by HTRF assay
Chain of Hepatocyte growth factor receptor (P08581 whole entry): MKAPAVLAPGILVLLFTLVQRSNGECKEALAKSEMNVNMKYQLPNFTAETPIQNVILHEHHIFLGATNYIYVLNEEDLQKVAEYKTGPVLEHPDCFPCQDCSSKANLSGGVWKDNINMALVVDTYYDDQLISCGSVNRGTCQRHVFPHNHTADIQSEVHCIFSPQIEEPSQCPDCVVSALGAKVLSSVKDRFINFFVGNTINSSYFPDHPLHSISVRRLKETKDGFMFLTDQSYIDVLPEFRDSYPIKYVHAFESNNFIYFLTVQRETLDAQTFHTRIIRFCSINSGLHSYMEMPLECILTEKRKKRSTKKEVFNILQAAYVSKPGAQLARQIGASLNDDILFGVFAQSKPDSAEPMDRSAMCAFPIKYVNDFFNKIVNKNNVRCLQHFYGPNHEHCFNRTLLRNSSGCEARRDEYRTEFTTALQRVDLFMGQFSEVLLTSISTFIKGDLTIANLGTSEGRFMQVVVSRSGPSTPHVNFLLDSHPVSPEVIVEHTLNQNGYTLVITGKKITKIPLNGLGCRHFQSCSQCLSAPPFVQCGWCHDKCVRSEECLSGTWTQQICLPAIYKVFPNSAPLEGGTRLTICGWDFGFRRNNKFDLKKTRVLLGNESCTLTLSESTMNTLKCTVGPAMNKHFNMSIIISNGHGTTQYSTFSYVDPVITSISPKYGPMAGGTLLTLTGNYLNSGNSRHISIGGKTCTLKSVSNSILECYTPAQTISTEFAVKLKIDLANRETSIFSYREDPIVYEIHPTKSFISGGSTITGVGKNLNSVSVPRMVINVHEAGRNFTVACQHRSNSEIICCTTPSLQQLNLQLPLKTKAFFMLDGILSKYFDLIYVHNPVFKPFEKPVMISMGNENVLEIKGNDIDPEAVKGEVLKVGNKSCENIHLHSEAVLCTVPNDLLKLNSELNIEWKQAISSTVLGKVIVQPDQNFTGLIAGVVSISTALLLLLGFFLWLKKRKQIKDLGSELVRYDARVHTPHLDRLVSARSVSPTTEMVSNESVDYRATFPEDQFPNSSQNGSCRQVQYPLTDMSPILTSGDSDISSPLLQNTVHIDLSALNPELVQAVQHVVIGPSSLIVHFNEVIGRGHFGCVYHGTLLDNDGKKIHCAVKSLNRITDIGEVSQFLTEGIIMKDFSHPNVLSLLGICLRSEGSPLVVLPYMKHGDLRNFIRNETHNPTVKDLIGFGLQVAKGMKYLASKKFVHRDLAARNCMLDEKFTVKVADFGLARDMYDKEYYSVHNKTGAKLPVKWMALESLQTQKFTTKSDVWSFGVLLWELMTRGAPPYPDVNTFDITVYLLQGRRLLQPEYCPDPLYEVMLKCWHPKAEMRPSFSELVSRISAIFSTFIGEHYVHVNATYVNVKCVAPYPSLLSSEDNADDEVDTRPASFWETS

[5] = biological target: T3, Receptor-interacting serine/threonine-protein kinase 3 (Homo sapiens, UniProt Q9Y572); assay: Displacement of fluorescein labeled ATP probe from full length His/GST-tagged RIPK3 (unknown origin) incubated for 60 mins by HTRF assay
Target sequence in this assay (Q9Y572 whole entry): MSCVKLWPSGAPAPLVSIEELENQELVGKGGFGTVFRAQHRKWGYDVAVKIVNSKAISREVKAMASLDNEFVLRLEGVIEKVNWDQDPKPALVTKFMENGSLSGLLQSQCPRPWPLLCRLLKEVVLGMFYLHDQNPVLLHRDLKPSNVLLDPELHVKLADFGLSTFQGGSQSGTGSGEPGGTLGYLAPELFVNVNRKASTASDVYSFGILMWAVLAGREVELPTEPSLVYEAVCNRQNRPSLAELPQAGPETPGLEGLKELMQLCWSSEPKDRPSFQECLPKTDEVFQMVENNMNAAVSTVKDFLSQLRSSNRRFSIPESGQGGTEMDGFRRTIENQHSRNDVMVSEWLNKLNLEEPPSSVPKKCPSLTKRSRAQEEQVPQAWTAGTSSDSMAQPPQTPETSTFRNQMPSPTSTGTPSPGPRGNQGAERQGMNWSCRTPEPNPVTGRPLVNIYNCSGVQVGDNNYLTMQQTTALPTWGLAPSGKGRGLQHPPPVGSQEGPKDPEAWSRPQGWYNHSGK

[6] = Selectivity index, ratio of IC50 for displacement of fluorescein labeled ATP probe from His/GST-tagged RIPK2 (unknown origin) incubated for 60 mins by HTRF assay to IC50 for displacement of fluorescein labeled ATP probe from His/GST-tagged c-Met (unknown origin) incubated for 60 mins by HTRF assay; conditions: human, 1 h
[7] = Selectivity index, ratio of IC50 for displacement of fluorescein labeled ATP probe from His/GST-tagged RIPK1 (unknown origin) incubated for 60 mins by HTRF assay to IC50 for displacement of fluorescein labeled ATP probe from His/GST-tagged c-Met (unknown origin) incubated for 60 mins by HTRF assay; conditions: human, 1 h
[8] = biological target: T1, Receptor-interacting serine/threonine-protein kinase 1; assay: Displacement of fluorescein labeled ATP probe from full length His/GST-tagged RIPK1 (unknown origin) incubated for 60 mins by HTRF assay
Homo sapiens [9] = species: Homo sapiens; assay: as §1, with “c-Met” for “RIPK1”
[10] = biological target: T2, Receptor-interacting serine/threonine-protein kinase 2; assay: Displacement of fluorescein labeled probe from full length human GST-tagged RIPK2 expressed in Sf9 cells incubated for 60 mins by HTRF assay
[11] = biological target: T3, Receptor-interacting serine/threonine-protein kinase 3; assay: Time dependent inhibition of full length His/GST-tagged RIPK3 (unknown origin) measured every 5 mins for 60 mins in presence of fluorescein labeled probe by HTRF assay relative to control; conditions: 1 h
Target sequence in this assay (Q9Y572 whole entry, looked up): as the sequence (Q9Y572 whole entry) above

[12] = biological target: T1, Receptor-interacting serine/threonine-protein kinase 1; assay: Displacement of fluorescein labeled probe from full length human GST-tagged RIPK1 expressed in Sf9 cells incubated for 60 mins by HTRF assay
[13] = biological target: T3, Receptor-interacting serine/threonine-protein kinase 3; assay: Displacement of fluorescein labeled probe from full length human GST-tagged RIPK3 expressed in Sf9 cells incubated for 60 mins by HTRF assay
Target sequence in this assay (Q9Y572 whole entry): as above

[14] = biological target: T3, Receptor-interacting serine/threonine-protein kinase 3; assay: Time dependent inhibition of full length His/GST-tagged RIPK3 (unknown origin) measured every 5 mins for 60 mins in presence of fluorescein labeled probe by HTRF assay relative to control
How it was run: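 Active full-length RIPK3 was preformed as a complex with the fluorescent probe and antibody. Inhibitor was then added as an 11-point concentration-response series, with HTRF read at 5 and 60 min. Time dependency was scored as the fold shift in IC50 between the two reads; ≥5-fold flagged possible slow binding.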
Target sequence in this assay (Q9Y572 whole entry, looked up): as the sequence (Q9Y572 whole entry) above

[15] = biological target: T3, Receptor-interacting serine/threonine-protein kinase 3; assay: Time dependent inhibition of full length His/GST-tagged RIPK3 (unknown origin) measured every 5 mins for 60 mins in presence of fluorescein labeled probe by HTRF assay relative to control; conditions: 1 h; remark: listed apart in the source
Target sequence in this assay (Q9Y572 whole entry, looked up): as the sequence (Q9Y572 whole entry) above

[16] = biological target: Mitogen-activated protein kinase 14 (Homo sapiens, UniProt Q16539); assay: Binding affinity to p38alpha (unknown origin); format: ADME
Chain of Mitogen-activated protein kinase 14 (Q16539 whole entry): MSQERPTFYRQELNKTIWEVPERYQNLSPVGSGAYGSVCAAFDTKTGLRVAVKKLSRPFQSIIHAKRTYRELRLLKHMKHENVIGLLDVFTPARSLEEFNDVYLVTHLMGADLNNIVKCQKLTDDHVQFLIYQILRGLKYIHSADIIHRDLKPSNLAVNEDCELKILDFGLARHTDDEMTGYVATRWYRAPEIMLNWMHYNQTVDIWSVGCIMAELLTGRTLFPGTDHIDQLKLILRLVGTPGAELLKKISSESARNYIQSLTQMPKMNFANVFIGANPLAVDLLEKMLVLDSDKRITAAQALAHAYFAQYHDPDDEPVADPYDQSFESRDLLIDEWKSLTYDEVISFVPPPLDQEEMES

Compound	IC50 [2] [nM]	IC50 [3] [nM]	IC50 [4] [nM]	IC50 [5] [nM]	further results
O=C(Nc1ccc(Oc2ccnc(NC(=O)C3CC3)c2)c(F)c1)c1cccn(-c2ccc(F)cc2)c1=O	180	1800	2.5	2.9	Ratio IC50 (Homo sapiens [1]): 38
CC#Cc1c(Oc2ccc(NC(=O)c3cccn(-c4ccc(F)cc4)c3=O)cc2F)ccnc1N	–	3000	–	16	IC50 [8]: 600 nM
Cc1ccc(COC(=O)Nc2cc(-c3cc4c([nH]3)CCNC4=O)ccn2)cc1	–	–	–	–	IC50 [10]: 50 nM; fold change (FC) [11]: 2; IC50 [12]: 17000 nM; IC50 [13]: 270 nM
O=C(Nc1ccc(Oc2ccnc3[nH]ccc23)c(F)c1)c1cccn(-c2ccc(F)cc2)c1=O	1500	> 15000	–	180	–
Nc1ccc(C#Cc2c(Oc3ccc(NC(=O)c4cccn(-c5ccc(F)cc5)c4=O)cc3F)ccnc2N)nc1	–	–	–	–	IC50 [10]: 2400 nM; fold change (FC) [11]: 6; IC50 [12]: 310 nM; fold change (FC) [14]: 6; IC50 [13]: 0.3 nM; fold change (FC) [15]: 6
O=C(Nc1ccc(Oc2ccncc2)c(F)c1)c1cccc(-c2ccc(F)cc2)c1	> 15000	> 15000	4500	> 15000	–
Cc1c(NC(=O)c2cccn(-c3ccc(F)cc3)c2=O)ccc(Oc2ccnc(NC(=O)C3CC3)c2)c1C	5500	> 10000	1100	91	Ratio IC50 (Homo sapiens [9]): 100

Second part, led by results:

IC50 [2] [nM]	IC50 [3] [nM]	IC50 [4] [nM]	IC50 [5] [nM]	Compound	further results
–	> 15000	> 1500	180	Cc1c(NC(=O)c2cccn(-c3ccc(F)cc3)c2=O)ccc(Oc2ccncc2)c1C	Ratio IC50 [6]: > 10; Ratio IC50 [7]: > 10; IC50 [8]: > 15000 nM; Ratio IC50 (Homo sapiens [9]): > 10
200	680	6.3	8	Cc1cc(NC(=O)c2cccn(-c3ccc(F)cc3)c2=O)ccc1Oc1ccnc(NC(=O)C2CC2)c1	–
> 15000	13000	500	320	Cc1cc(NC(=O)c2cccn(-c3ccc(F)cc3)c2=O)cc(C)c1Oc1ccncc1	–
> 15000	> 15000	12000	50	O=C(Nc1ccc(Oc2ccncc2)c2ccccc12)c1cccn(-c2ccc(F)cc2)c1=O	Activity [16]: Active
11000	3100	300	88	Cc1cc(NC(=O)c2cccn(-c3ccc(F)cc3)c2=O)cc(C)c1Oc1ccnc(NC(=O)C2CC2)c1	–
> 15000	> 15000	18	400	O=C(Nc1ccc(Oc2ccncc2)c(F)c1)c1cccn(-c2ccc(F)cc2)c1=O	–
